Data: ChEMBL document CHEMBL1155154, “Target gene sequencing to characterize the penicillin G susceptibility of Neisseria meningitidis” (2007)

Experiments:
Assay type in all cases: functional
Neisseria meningitidis [1] = test: Antimicrobial activity against Neisseria meningitidis isolates harboring penA 42 allele encoding PBP2 mutant
Summary of the method: (§1)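 Penicillin G MICs were determined for N. meningitidis isolates grouped by penA allele, with the PBP2 C-terminal region (amino acids 441 to 574) deduced from penA sequencing. Values are geometric mean MICs with lower and upper 95% confidence limits, calculated only for alleles represented by at least five isolates.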

Neisseria meningitidis [2] = test: Antimicrobial activity against Neisseria meningitidis isolates harboring penA 12 allele encoding PBP2 mutant; summary of the method: as §1
Neisseria meningitidis [3] = test: Antimicrobial activity against Neisseria meningitidis isolates harboring penA 3 allele encoding PBP2 mutant; summary of the method: as §1
Neisseria meningitidis [4] = test: Antimicrobial activity against Neisseria meningitidis isolates harboring penA 30 allele encoding PBP2 mutant; summary of the method: as §1
Neisseria meningitidis [5] = test: Antimicrobial activity against Neisseria meningitidis isolates harboring penA 14 allele encoding PBP2 mutant; summary of the method: as §1
Neisseria meningitidis [6] = test: Antimicrobial activity against Neisseria meningitidis isolates harboring penA 52 allele encoding PBP2 mutant; summary of the method: as §1
Neisseria meningitidis [7] = test: Antimicrobial activity against Neisseria meningitidis isolates harboring penA 17 allele encoding PBP2 mutant; summary of the method: as §1
Neisseria meningitidis [8] = test: Antimicrobial activity against Neisseria meningitidis isolates harboring penA 15 allele encoding PBP2 mutant; summary of the method: as §1
Neisseria meningitidis [9] = test: Antimicrobial activity against Neisseria meningitidis isolates harboring penA 16 allele encoding PBP2 mutant; summary of the method: as §1
Neisseria meningitidis [10] = test: Antimicrobial activity against Neisseria meningitidis isolates harboring penA 9 allele encoding PBP2 mutant; summary of the method: as §1
Neisseria meningitidis [11] = test: Antimicrobial activity against Neisseria meningitidis isolates harboring penA 111 allele encoding PBP2 P551 mutant; summary of the method: as §1
Neisseria meningitidis [12] = test: Antimicrobial activity against Neisseria meningitidis isolates harboring penA 33 allele encoding PBP2 mutant; summary of the method: as §1
Neisseria meningitidis [13] = test: Antimicrobial activity against Neisseria meningitidis isolates harboring penA 19 allele encoding PBP2 mutant; summary of the method: as §1
Neisseria meningitidis [14] = test: Antimicrobial activity against Neisseria meningitidis isolates harboring penA 20 allele encoding PBP2 mutant; summary of the method: as §1
Neisseria meningitidis [15] = test: Antimicrobial activity against Neisseria meningitidis isolates harboring penA 13 allele encoding PBP2 mutant; summary of the method: as §1
Neisseria meningitidis [16] = test: Antimicrobial activity against Neisseria meningitidis isolates harboring penA 57 allele encoding PBP2 mutant; summary of the method: as §1
Neisseria meningitidis [17] = test: Antimicrobial activity against Neisseria meningitidis isolates harboring penA 5 allele encoding PBP2 mutant; summary of the method: as §1
Neisseria meningitidis [18] = test: Antimicrobial activity against Neisseria meningitidis isolates harboring penA 4 allele encoding PBP2 mutant; summary of the method: as §1
Neisseria meningitidis [19] = test: Antimicrobial activity against Neisseria meningitidis isolates harboring penA 25 allele encoding PBP2 mutant; summary of the method: as §1
Neisseria meningitidis [20] = test: Antimicrobial activity against Neisseria meningitidis isolates harboring penA 34 allele encoding PBP2 mutant; summary of the method: as §1
Neisseria meningitidis [21] = test: Antimicrobial activity against Neisseria meningitidis isolates harboring penA 83 allele encoding PBP2 mutant; summary of the method: as §1
Neisseria meningitidis [22] = test: Antimicrobial activity against Neisseria meningitidis isolates harboring penA 11 allele encoding PBP2 mutant; summary of the method: as §1
Neisseria meningitidis [23] = test: Antimicrobial activity against Neisseria meningitidis isolates harboring penA 81 allele encoding PBP2 mutant; summary of the method: as §1
Neisseria meningitidis [24] = test: Antimicrobial activity against Neisseria meningitidis isolates harboring penA 1 allele encoding PBP2 mutant; summary of the method: as §1
Neisseria meningitidis [25] = test: Antimicrobial activity against Neisseria meningitidis isolates harboring penA 29 allele encoding PBP2 mutant; summary of the method: as §1
Neisseria meningitidis [26] = test: Antimicrobial activity against Neisseria meningitidis isolates harboring penA 22 allele encoding PBP2 mutant; summary of the method: as §1
Neisseria meningitidis [27] = test: Antimicrobial activity against Neisseria meningitidis isolates harboring penA 18 allele encoding PBP2 mutant; summary of the method: as §1
Neisseria meningitidis [28] = test: Antimicrobial activity against Neisseria meningitidis isolates harboring penA 2 allele encoding PBP2 mutant; summary of the method: as §1
Neisseria meningitidis [29] = test: Antimicrobial activity against Neisseria meningitidis isolates harboring penA 23 allele encoding PBP2 mutant; summary of the method: as §1
Neisseria meningitidis [30] = test: Antimicrobial activity against Neisseria meningitidis isolates harboring penA 27 allele encoding PBP2 mutant; summary of the method: as §1
Neisseria meningitidis [31] = test: Antimicrobial activity against Neisseria meningitidis isolates harboring penA 7 allele encoding PBP2 mutant; summary of the method: as §1

Measured: MIC

CC1(C)S[C@@H]2[C@H](NC(=O)Cc3ccccc3)C(=O)N2[C@H]1C(=O)O [PENICILLIN G]
0.015 µg/mL: Neisseria meningitidis [17] | Neisseria meningitidis [28]
0.125 µg/mL: Neisseria meningitidis [4] | Neisseria meningitidis [7] | Neisseria meningitidis [12] | Neisseria meningitidis [15]
0.023 µg/mL: Neisseria meningitidis [21] | Neisseria meningitidis [26]
0.047 µg/mL: Neisseria meningitidis [9]
0.032 µg/mL: Neisseria meningitidis [18] | Neisseria meningitidis [20] | Neisseria meningitidis [30]
0.008 µg/mL: Neisseria meningitidis [16] | Neisseria meningitidis [24]
0.004 µg/mL: Neisseria meningitidis [3]
0.19 µg/mL: Neisseria meningitidis [23]
0.094 µg/mL: Neisseria meningitidis [1] | Neisseria meningitidis [8] | Neisseria meningitidis [11] | Neisseria meningitidis [14] | Neisseria meningitidis [22] | Neisseria meningitidis [25] | Neisseria meningitidis [27]
0.064 µg/mL: all other assays above
